Measured values as given in publication PMC8041090 (SLAS discovery : advancing life sciences R & D, 2016).

Experiments:
PP1C [1] = molecular target: PP1C (Homo sapiens, UniProt P62136); experiment: Radiolabeled phosphoprotein substrate confirmation assay; format: biochemical
Method in brief: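 Purified PP1C catalytic subunit (working stock kept at −20 °C in tris with 50% glycerol, 2 mM DTT, 0.1 mg/mL BSA, 2 mM MnCl₂) was assayed in single tubes against [³²P]- or [³³P]-phosphorylase A in HEPES pH 7.0 PP1C buffer (BSA, Triton X-100, DTT, ascorbate, MnCl₂). Liberated labelled orthophosphate was quantified and expressed as percentage of DMF-vehicle control activity; serial dilutions, n = 3.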

PP5C [2] = molecular target: T1, PP5C (Homo sapiens, UniProt P53041); experiment: PP5C OMFP FLINT inhibition assay, 1536-well uHTS format; format: biochemical
T1 sequence (P53041 1-499): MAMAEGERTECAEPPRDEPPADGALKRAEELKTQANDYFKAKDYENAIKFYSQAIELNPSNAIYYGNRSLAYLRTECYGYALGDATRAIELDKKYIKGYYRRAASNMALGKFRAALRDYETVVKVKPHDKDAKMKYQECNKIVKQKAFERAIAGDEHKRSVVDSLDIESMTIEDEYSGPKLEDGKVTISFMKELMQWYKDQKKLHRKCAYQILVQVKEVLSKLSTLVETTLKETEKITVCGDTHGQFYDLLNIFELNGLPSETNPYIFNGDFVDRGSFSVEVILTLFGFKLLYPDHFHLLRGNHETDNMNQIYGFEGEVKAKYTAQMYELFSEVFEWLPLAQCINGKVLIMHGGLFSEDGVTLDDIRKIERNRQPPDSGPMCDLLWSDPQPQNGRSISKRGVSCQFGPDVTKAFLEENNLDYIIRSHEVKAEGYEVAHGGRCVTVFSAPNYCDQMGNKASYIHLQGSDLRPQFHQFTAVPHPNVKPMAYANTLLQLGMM

PP2AC = conditions: read-out: IC50, PP2AC; ref [4],[6]; cited from earlier work
PP4C = conditions: read-out: IC50, PP4C; ref [4],[6]; cited from earlier work
PP1C [3] = conditions: read-out: IC50, PP1C; ref [4],[6]; cited from earlier work
PP5C [4] = conditions: read-out: IC50, PP5C; ref [4],[6]; cited from earlier work

Sequence of PP1C (Homo sapiens, UniProt P62136) (P62136 whole entry): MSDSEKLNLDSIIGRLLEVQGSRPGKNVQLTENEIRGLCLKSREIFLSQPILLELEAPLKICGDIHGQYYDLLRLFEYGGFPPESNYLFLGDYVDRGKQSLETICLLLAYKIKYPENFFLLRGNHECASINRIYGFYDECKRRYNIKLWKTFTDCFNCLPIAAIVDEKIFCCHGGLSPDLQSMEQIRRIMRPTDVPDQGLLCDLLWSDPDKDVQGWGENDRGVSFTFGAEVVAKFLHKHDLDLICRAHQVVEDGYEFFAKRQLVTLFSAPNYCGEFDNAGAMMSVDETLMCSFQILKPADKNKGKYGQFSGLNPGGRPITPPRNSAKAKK

COc1ccc(NC(=O)C2C3CCC(O3)C2C(=O)O)c(OC)c1 (stereo not drawn) [SID 93617938, 3-{[(2,4-dimethoxyphenyl)amino]carbonyl}−7-oxabicyclo[2.2.1]heptane-2-carboxylic acid]
IC50 (PP1C [1]): 18.9 µM

C[C@@]12C(=O)OC(=O)[C@]1(C)[C@H]1CC[C@@H]2O1 [cantharidin]
IC50 (PP5C [2]): 0.52 µM

C[C@@](O)(/C=C/[C@H]1CC=CC(=O)O1)[C@@H](C[C@@H](O)\C=C/C=C\C=C\CO)OP(=O)(O)O [fostriecin]
IC50 (PP2AC): < 0.002 µM | IC50 (PP4C): < 0.002 µM | IC50 (PP1C [3]): > 70 µM | IC50 (PP5C [4]): > 70 µM
